Published values pooled from the literature.
Protocols differ between the studies behind these lines.
Target: Myosin-IIIa (MYO3A, Homo sapiens, UniProt Q8NEV4)

SMILES	test	setting	remaining binding
C[C@@H]1CCN(c2nccc(-c3cnn4ncccc34)n2)C1	binding	1 µM	100%
O=C(c1ccc(Nc2ncc(Cl)c(-c3cc4ccccc4s3)n2)cc1)N1CCC(N2CCCC2)CC1	binding, competition with immobilised ligand	1 µM	91%
C[C@@H](c1ccc(-n2cnc3c(N)ncnc32)cc1)N1CCc2nn(C)c(Cc3ccccc3)c2C1=O	binding, competition with immobilised ligand	0.1 µM	97%
CCN1CCN(Cc2ccc(C(=O)Nc3ccc(C)c(Oc4ccc5c(c4)CC(=O)N5)c3)cc2C(F)(F)F)CC1	binding, competition with immobilised ligand	1 µM	100%
CS(=O)(=O)c1cc(C2(NC(=O)c3cncc4c3cnn4-c3ccc(F)cc3)CC2)ccn1	cell-free assay, competition with immobilised ligand	1 µM	85%
CNC(=O)[C@@H]1CC[C@@H](n2c(-c3ccc4cnccc4c3)nc3ccc(C(=O)NCc4cccc(C(N)=O)c4)cc32)C1	binding, competition with immobilised ligand	1 µM	100%
Cc1c(NC(=O)c2cc(C(N)=O)nc3cc(F)ccc23)c(C(F)(F)F)nn1Cc1ccc(C#N)cc1	binding, competition with immobilised ligand	1 µM	91%
O=C(Nc1c[nH]nc1C(=O)NC1CCNCC1)c1cc(F)cc(F)c1	binding, competition with immobilised ligand	1 µM	94%
CN(C(=O)c1ccccc1)c1cc(N(C)c2ccc3c(c2)CCc2ccc(C(=O)NCCN4CCOCC4)cc2C3=O)ccc1F	cell-free assay, competition with immobilised ligand	1 µM	91%
CN(CCCC(F)(F)F)c1nccc(-c2cnn3ncccc23)n1	binding	1 µM	78%
Nc1ncc2c(n1)-c1c([nH]c3ccc(C#CC4CC4)cc13)CCCC2	binding, competition with immobilised ligand	1 µM	91%
COc1ncc2cc3ccccc3nc2c1C#N	binding, competition with immobilised ligand	5 µM	100%
CN(C)c1nccc(-c2cnn3ncccc23)n1	binding	1 µM	100%
O=C(NCCCN1CCOCC1)c1ccc(Nc2ncc(Cl)c(-c3ccc(Cl)s3)n2)cc1	binding, competition with immobilised ligand	1 µM	95%
N[C@@H]1CCN(c2nccc(-c3cnn4ncccc34)n2)C1	binding	1 µM	100%
FC(F)(F)c1ccc2c(c1)nc(-c1cccnc1)n2C1CC1	cell-free assay, competition with immobilised ligand	1 µM	100%
O=C(NCCCN1CCOCC1)c1ccc(Nc2nccc(-c3cc4ccccc4s3)n2)cc1	binding, competition with immobilised ligand	1 µM	87%
F[C@@H]1CCN(c2nccc(-c3cnn4ncccc34)n2)C1	binding	1 µM	93%
CCC(=O)N[C@H]1CC[C@@H](C(=O)N(C)c2ccc(-c3nc4ccccc4o3)cc2)C1	cell-free assay, competition with immobilised ligand	1 µM	100%
CC1CCCN1c1nccc(-c2cnn3ncccc23)n1 (stereo not drawn)	binding	1 µM	100%
Cc1nccc(COC(=O)N2C[C@@H]3[C@@H](CNC(=O)c4ccc5[nH]nnc5c4)[C@@H]3C2)n1	binding, competition with immobilised ligand	1 µM	99%
